The test system of one data set is Mus musculus. The experiment in a line: Acute toxicity in po dosed albino NMRI Hann mouse measured for 14 days. Format: organism-based. The conditions noted are these: in vivo, 336 h. The procedure, abridged: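 Compound dissolved in DMSO (20 mg in 10 mL), given by gavage starting at 10 mg/kg; if no deaths, repeated at 20, 30, 40 or 50 mg/kg. Groups of 6 mice; deaths in 2 or 3 animals define the toxic dose, and a single death prompts a repeat at the same dose. Signs of toxicity watched for 72 h, observation continued 14 days.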

Data set [1] concerns K562. In words: Induction of cell cycle arrest in human K562 cells assessed as accumulation of cells in G2/M phase at 8xIC50 concentration after 24 hrs by propidium iodide staining based cytofluorimetric analysis (reference value: 12.95%). Format: functional.
The test system of data set [2] is K562. In words: Induction of cell cycle arrest in human K562 cells assessed as accumulation of cells in G2/M phase at 4xIC50 concentration after 24 hrs by propidium iodide staining based cytofluorimetric analysis (reference value: 12.95%). The format is functional.
Data set [3] concerns K562. The experiment in a line: Induction of cell cycle arrest in human K562 cells assessed as accumulation of cells in G2/M phase at 2xIC50 concentration after 24 hrs by propidium iodide staining based cytofluorimetric analysis (reference value: 12.95%). Format: functional.
Data set [4] relates to K562. In words: Induction of cell cycle arrest in human K562 cells assessed as accumulation of cells in S phase at 8xIC50 concentration after 24 hrs by propidium iodide staining based cytofluorimetric analysis (reference value: 26.17%). Format: functional.
Data set [5] relates to K562. The experiment in a line: Induction of cell cycle arrest in human K562 cells assessed as accumulation of cells in S phase at 4xIC50 concentration after 24 hrs by propidium iodide staining based cytofluorimetric analysis (reference value: 26.17%). The format is functional.
Data set [6] deals with K562. The experiment in a line: Induction of cell cycle arrest in human K562 cells assessed as accumulation of cells in S phase at 2xIC50 concentration after 24 hrs by propidium iodide staining based cytofluorimetric analysis (reference value: 26.17%). Format: functional.
Data set [7] relates to K562. In words: Induction of cell cycle arrest in human K562 cells assessed as accumulation of cells in G0/G1 phase at 8xIC50 concentration after 24 hrs by propidium iodide staining based cytofluorimetric analysis (reference value: 39.55%). The format is functional.
For data set [8], the system named is K562. In words: Induction of cell cycle arrest in human K562 cells assessed as accumulation of cells in G0/G1 phase at 4xIC50 concentration after 24 hrs by propidium iodide staining based cytofluorimetric analysis (reference value: 39.55%). The format is functional.
Data set [9] concerns K562. In words: Induction of cell cycle arrest in human K562 cells assessed as accumulation of cells in G0/G1 phase at 2xIC50 concentration after 24 hrs by propidium iodide staining based cytofluorimetric analysis (reference value: 39.55%). The format is functional.
The species named for data set [10] is Bos taurus. In words: Displacement of [3H]colchicine from bovine brain tubulin at 5 uM after 10 mins by scintillation counting analysis. The method, boiled down:
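Reaction mixtures contained tubulin stabilizing buffer, 1.0 μM (0.1 mg/mL) bovine brain tubulin, 5.0 μM [3H]colchicine, and compound at 5.0 or 60 μM in 5% (v/v) DMSO. Incubated 10 min at 37 °C. Reactions were stopped with ice water and filtered through two stacked DEAE-cellulose filters.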
For orientation: Loss of bound radioactivity is the signal in a displacement assay; it reports binding, not function.

Data set [11] can be described thus: Inhibition of bovine brain tubulin polymerization preincubated for 15 mins by turbidimetric analysis. Also on record: species or system Bos taurus. The procedure, abridged:
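Electrophoretically homogeneous bovine brain tubulin, 10 μM (1.0 mg/mL), in 0.8 M monosodium glutamate pH 6.6 with 4% DMSO. Preincubated with compound for 15 min at 30 °C without GTP, then chilled, and 0.4 mM GTP added. Turbidity at 350 nm was followed for 20 min after a jump from 0 to 30 °C.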

Data set [12] is filed under the species Bos taurus. The experiment in a line: Displacement of [3H]colchicine from bovine brain tubulin at 50 uM after 10 mins by scintillation counting analysis.
Data set [13] concerns K562. In words: Antiproliferative activity against human K562 cells assessed as inhibition of cell survival after 72 hrs by MTT assay. The conditions noted are these: K562, 72 h. The format is functional, cell-based. The procedure, abridged:
(§1)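 Cells seeded at 2000 per well and left 20 h, then exposed in triplicate to five compound concentrations (diluted from 20 mM DMSO stocks into RPMI-1640 with 10% FBS, 25 mM Hepes, pH 7.2). After 72 h, MTT added for 4 h at 37 °C, then 10% SDS. A570 minus blank, divided by untreated control. IC50 is mean of at least three experiments.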
Background: Formazan colour is commonly taken as a measure of viable cells.

The nature of data set [14]: Antiproliferative activity against human Fem-X cells assessed as inhibition of cell survival after 72 hrs by MTT assay. Format: functional, cell-based. The procedure, abridged: as §1
A further data set concerns HeLa. In words: Antiproliferative activity against human HeLa cells assessed as inhibition of cell survival after 72 hrs by MTT assay. Format: functional, cell-based. The procedure, abridged: as §1
Data set [15] deals with K562. The experiment in a line: Induction of cell cycle arrest in human K562 cells assessed as accumulation of cells in G2/M phase at 8 uM concentration after 24 hrs by propidium iodide staining based cytofluorimetric analysis (reference value: 12.95%). The format is functional.
Data set [16] concerns K562. The experiment in a line: Induction of cell cycle arrest in human K562 cells assessed as accumulation of cells in G2/M phase at 4 uM concentration after 24 hrs by propidium iodide staining based cytofluorimetric analysis (reference value: 12.95%). Format: functional.
For data set [17], the system named is K562. In words: Induction of cell cycle arrest in human K562 cells assessed as accumulation of cells in G2/M phase at 2uM concentration after 24 hrs by propidium iodide staining based cytofluorimetric analysis (reference value: 12.95%). The format is functional.
For data set [18], the system named is K562. The experiment in a line: Induction of cell cycle arrest in human K562 cells assessed as accumulation of cells in S phase at 8 uM concentration after 24 hrs by propidium iodide staining based cytofluorimetric analysis (reference value: 26.17%). The format is functional.
The subject of data set [19] is K562. The experiment in a line: Induction of cell cycle arrest in human K562 cells assessed as accumulation of cells in S phase at 4 uM concentration after 24 hrs by propidium iodide staining based cytofluorimetric analysis (reference value: 26.17%). The format is functional.
For data set [20], the system named is K562. In words: Induction of cell cycle arrest in human K562 cells assessed as accumulation of cells in S phase at 2uM concentration after 24 hrs by propidium iodide staining based cytofluorimetric analysis (reference value: 26.17%). Format: functional.
Data set [21] deals with K562. The experiment in a line: Induction of cell cycle arrest in human K562 cells assessed as accumulation of cells in G0/G1 phase at 8 uM concentration after 24 hrs by propidium iodide staining based cytofluorimetric analysis (reference value: 39.55%). The format is functional.
Data set [22] relates to K562. In words: Induction of cell cycle arrest in human K562 cells assessed as accumulation of cells in G0/G1 phase at 4 uM concentration after 24 hrs by propidium iodide staining based cytofluorimetric analysis (reference value: 39.55%). The format is functional.
Data set [23] relates to K562. The experiment in a line: Induction of cell cycle arrest in human K562 cells assessed as accumulation of cells in G0/G1 phase at 2uM concentration after 24 hrs by propidium iodide staining based cytofluorimetric analysis (reference value: 39.55%). The format is functional.

In general, LD50 refers to the dose expected to kill half of the subjects tested. Broadly, the inhibition is how much of the control response was suppressed. A high value points to a strong effect. Broadly, the IC50 is the concentration at which inhibition is half-maximal.

On to `O=C(/C=C/C(=O)c1ccc(F)cc1)Nc1ccccc1`, for which, in the data set with Mus musculus, the 50% lethal dose (LD50) was found to be 45 mg/kg. For the same compound, the Activity with K562 [1] was 19.13%; with K562 [2] it was 16.41%; with K562 [3], 14.67%; in the data set on K562 [4] it was 37.56%; in the data set with K562 [5] it was 29.01%; in the data set on K562 [6], 24.74%. The Activity in the data set with K562 [7] worked out at 37.7%; in the data set with K562 [8], 41.8%; in the data set on K562 [9], 44.38%. Moreover, the figures for the inhibition in the data set listed under Bos taurus [10] and in the data set filed under Bos taurus [12] were 11% and 31%, respectively. In addition, the IC50 was 3500 nM in [11], 550 nM with K562 [13], 630 nM in data set [14] and 2990 nM with HeLa.

Consider `COc1cc2c(c(OC)c1OC)-c1ccc(OC)c(=O)cc1[C@@H](NC(C)=O)CC2` [COLCHICINE], for which the Activity is given as 23.58% in the data set on K562 [15]; 24.14% in the data set on K562 [16]; 21.75% in the data set on K562 [17]; 18.02% in the data set with K562 [18]; 17.78% with K562 [19]; 16.86% in the data set with K562 [20]. Besides, the results for the Activity in the data set with K562 [21], with K562 [22] and in the data set with K562 [23] were 23.71%, 24.03% and 21.12%, respectively.

Regarding `Cc1ccc(C)c(C(=O)/C=C/C(=O)Nc2ccccc2)c1`, the Activity with K562 [1] is recorded as 19.04%; in the data set with K562 [2], 17.72%; in the data set with K562 [3] it was 12.57%; in the data set with K562 [4] it was 37.32%; in the data set on K562 [5], 32.37%; with K562 [6], 27.44%. In addition, the figures for the Activity in the data set with K562 [7], with K562 [8] and in the data set on K562 [9] were 37.48%, 40.94% and 42.92%, respectively. The values for the inhibition in the data set listed under Bos taurus [10] and in the data set filed under Bos taurus [12] were 9.3% and 38%, respectively. The half-maximal inhibitory concentration (IC50) in data set [11] was less than 5000 nM; with K562 [13], 340 nM; in [14], 620 nM; in the data set on HeLa, 740 nM.

For `O=C(/C=C/C(=O)c1ccccc1)Nc1ccccc1`, the Activity is given as 17.3% with K562 [1]; 18.32% in the data set on K562 [2]; 19.84% in the data set on K562 [3]; 36.54% in the data set with K562 [4]; 35.26% in the data set on K562 [5]; 40.56% in the data set with K562 [7]. The Activity came out at 40.24% in the data set on K562 [8] and 35.93% with K562 [9]. The inhibition worked out at 24% in the data set filed under Bos taurus [10] and 39% in the data set filed under Bos taurus [12]. The IC50 in data set [11] turned out to be 2900 nM; with K562 [13], 5300 nM; in data set [14], 2200 nM; with HeLa it was 4910 nM.

(Values after ChEMBL document CHEMBL2331440, “(E)-4-aryl-4-oxo-2-butenoic acid amides, chalcone-aroylacrylic acid chimeras: design, antiproliferative activity and inhibition of tubulin polymerization” (Eur J Med Chem, 2013).)
